VIM-2 inh: inhibitors of Pseudomonas aeruginosa VIM-2 metallo-beta-lactamase; purified VIM-2, nitrocefin hydrolysis, epi-absorbance fluorescence; inhibition, % at 5.6 µM; 0.89% of 290,000 active; AID 1527;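 active = inhibition above the mean of all tested compounds plus 3 SD, cutoff set per screening run, cut at about 7.5% in these data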;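 also: red hydrolysis product quenches plate fluorescence so inhibitors raise well fluorescence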
beta cell repl: inducers of beta-cell replication in MIN6 cells | MIN6 cells proliferation, ATPlite luminescence, 48 h; cells starved in 0.2% serum; 100% = growth in 10% serum | proliferation, % at 10 µM | 0.29% of 330,000 active | AID 2380;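 active = compounds whose signal lies at least 3.5 SD above the mean of all wells on their plate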
HKDC1 inh: blocks human hexokinase HKDC1 activity | Q2TB90 | recombinant HKDC1, G6PDH/diaphorase resazurin coupled fluorescence | inhibition, % at 20 µM | 0.16% of 340,000 active | AID 493160;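 active = inhibition above about 35% when tested at 20 µM, limit read from the data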
Target sequence (Q2TB90 whole entry, looked up): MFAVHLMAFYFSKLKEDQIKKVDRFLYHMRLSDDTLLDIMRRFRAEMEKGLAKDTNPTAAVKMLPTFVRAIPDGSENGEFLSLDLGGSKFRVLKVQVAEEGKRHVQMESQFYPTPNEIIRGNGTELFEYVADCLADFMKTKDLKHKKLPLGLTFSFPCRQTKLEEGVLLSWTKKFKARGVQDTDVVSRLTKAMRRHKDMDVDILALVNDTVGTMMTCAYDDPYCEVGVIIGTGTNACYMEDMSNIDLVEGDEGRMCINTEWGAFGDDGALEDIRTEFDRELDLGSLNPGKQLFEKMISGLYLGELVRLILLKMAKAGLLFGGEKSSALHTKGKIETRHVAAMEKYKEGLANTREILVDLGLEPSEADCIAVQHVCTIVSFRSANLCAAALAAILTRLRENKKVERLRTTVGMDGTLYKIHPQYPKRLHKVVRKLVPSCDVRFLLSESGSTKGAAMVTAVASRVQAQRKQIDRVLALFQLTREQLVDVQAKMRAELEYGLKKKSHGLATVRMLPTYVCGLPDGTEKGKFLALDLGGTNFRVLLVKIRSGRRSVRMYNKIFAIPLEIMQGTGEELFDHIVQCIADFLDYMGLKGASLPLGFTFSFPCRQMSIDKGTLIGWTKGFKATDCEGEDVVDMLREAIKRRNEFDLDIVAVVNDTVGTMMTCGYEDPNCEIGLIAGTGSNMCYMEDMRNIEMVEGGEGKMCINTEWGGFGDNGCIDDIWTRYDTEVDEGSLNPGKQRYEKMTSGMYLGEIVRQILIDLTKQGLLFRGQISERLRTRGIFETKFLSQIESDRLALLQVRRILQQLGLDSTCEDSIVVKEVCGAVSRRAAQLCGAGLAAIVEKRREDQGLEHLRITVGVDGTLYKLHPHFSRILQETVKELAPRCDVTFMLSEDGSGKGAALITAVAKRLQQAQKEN
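Assay system – recombinant HKDC1 (HK5) hexokinase enzyme, produced in-house · Input – HKDC1 at 5 µg/mL · Reagent – glucose plus 1 mM ATP as hexokinase substrates · Timing – 90 min reaction incubation at room temperature, dark · Measured by – G6PDH/diaphorase-coupled fluorescence, 1 mM NADP, 100 µM resazurin, 525/613 nm · Benchmarks – DMSO-enzyme wells negative, buffer-substituted wells positive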
IMP-1 inh-1: inhibitors of Pseudomonas aeruginosa IMP-1 metallo-beta-lactamase; purified IMP-1, nitrocefin hydrolysis, epi-absorbance fluorescence; inhibition, % at 5.6 µM; 0.45% of 290,000 active; AID 1556;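 active = inhibition above the mean plus 3 SD of all compounds in the same screening run, cut at about 4.5% in these data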
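Assay system: purified IMP-1; Quantity: IMP-1 0.2 nM before substrate addition; Medium: HEPES buffer pH 7.1 with ZnSO4 and Brij 35; Incubation: 15 min enzyme–compound preincubation, then 25 min nitrocefin reaction, 25 °C; Signal: fluorescence quenching readout, ex 480/em 530 nm; Controls: DMSO with and without IMP-1; Repeats: singlicate testing.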
ATG4B inhibitor: ATG4B (human) cysteine protease inhibition; inhibition, % at 8.33 µM; Q9Y4P1; ATG4B cleavage of LC3-PLA2, NBD-HPC fluorescence, 1 h; 0.51% of 340,000 active; in the data active = inhibition above about 40%
PvdQ inh: P. aeruginosa PvdQ acylase inhibition | purified PvdQ acylase, fluorescence plate reader | inhibition, % at 10 µM | 0.063% of 340,000 active; in the data active = inhibition above about 30%, passing the limit was not always enough
IMP-1 inh-2: blocks IMP-1 metallo-beta-lactamase in VIM-2 selectivity screen. shares compounds with VIM-2 inh. purified IMP-1, nitrocefin hydrolysis, epi-absorbance fluorescence. inhibition, % at 5.6 µM. 1,300 tested, under 10 active. AID 1856; call rule not given here
VIM-2 FRET ctr: VIM-2 FRET inhibition, artifact counter-screen; 23% of 1,300 active; inhibition, % at 5.6 µM; shares compounds with VIM-2 inh; purified VIM-2, CCF2 FRET substrate hydrolysis;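 active = inhibition above the mean of all tested compounds plus 3 SD, cut at about 19% in these data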
TEM-1 inh: blocks E. coli TEM-1 beta-lactamase in VIM-2 selectivity screen | shares compounds with VIM-2 inh | Purified TEM-1, nitrocefin hydrolysis, epi-absorbance fluorescence | inhibition, % at 5.6 µM | 3% of 1,300 active;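 active = inhibition above that campaign's mean inhibition plus 3 SD, cut at about 0.46% in these data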
VIM-2 confirm 2: confirmation of P. aeruginosa VIM-2 metallo-beta-lactamase inhibitors; shares compounds with VIM-2 inh; purified VIM-2, nitrocefin hydrolysis, epi-absorbance; inhibition, % at 5.6 µM; 96% of 1,300 active; AID 2187;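 active = inhibition of the VIM-2 beta-lactamase enzyme above about 11% from the earlier first-round screen, limit read from the data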
Large screens that a line does not name were inactive (follow-up assays come after a bar, where shown). Sampled rows, rich in hits. Any-hit rate of the full collection: about 2%.

CCc1cc(=O)oc2cc(OCC(=O)NCCCn3ccnc3)c(Cl)cc12	VIM-2 inh 24 | IMP-1 inh-2 inactive | VIM-2 FRET ctr inactive | TEM-1 inh inactive | VIM-2 confirm 2 35
Cc1ccccc1NC(=O)CN1C(=O)NC(C)(c2ccc3c(c2)OCO3)C1=O (stereo not drawn)	none
O=P(O)(O)c1ccccc1OCCOCCOCCOCCOc1ccccc1P(=O)(O)O	VIM-2 inh 31 | IMP-1 inh-2 inactive | VIM-2 FRET ctr 60 | TEM-1 inh inactive | VIM-2 confirm 2 44
Cn1c(=N)n(CC(=O)c2ccccc2)c2ccccc21	none (no result: PvdQ inh)
Cn1c(C(=O)NCCN2CCc3ccccc3C2)cc2c(=O)n(C)c3ccccc3c21	VIM-2 inh 19 | IMP-1 inh-2 inactive | VIM-2 FRET ctr inactive | TEM-1 inh inactive | VIM-2 confirm 2 28
COc1ccc(N2CCN(C(=O)CSc3nnc4n3C(C)(C)Cc3ccccc3-4)CC2)cc1	none
CCOC(=O)c1c(C)[nH]c(C)c1S(=O)(=O)N1CCOCC1	none
CN(C)CCCNc1c2c(nc3cc(-c4cccc(F)c4)nn13)CCC2	VIM-2 inh 13 | IMP-1 inh-2 inactive | VIM-2 FRET ctr inactive | TEM-1 inh inactive | VIM-2 confirm 2 27
Cc1ccccc1CNc1nnnn1C	none
Cn1c(C(=O)NCCCN2CCCC2=O)cc2c(=O)n(C)c3ccccc3c21	VIM-2 inh 13 | IMP-1 inh-2 inactive | VIM-2 FRET ctr inactive | TEM-1 inh inactive | VIM-2 confirm 2 29
COCCN1C(=O)/C(=C/c2ccc(Oc3ccc([N+](=O)[O-])cn3)c(OC)c2)SC1=Nc1ccccc1	none
Cc1ccc(S(=O)(=O)N(CC(=O)Nc2ccc(C(N)=O)cc2)C(=O)N2CCN(C)CC2)cc1	none (no result: VIM-2 inh, IMP-1 inh-1)
O=[N+]([O-])c1cc(CN2CCN(c3cccc(C(F)(F)F)c3)CC2)c2cccnc2c1O	VIM-2 inh 35 | IMP-1 inh-2 inactive | VIM-2 FRET ctr inactive | TEM-1 inh inactive | VIM-2 confirm 2 15
O=C(O)c1ncsc1-c1ccccc1	VIM-2 inh 13.4 | IMP-1 inh-2 inactive | VIM-2 FRET ctr 23.9 | TEM-1 inh inactive | VIM-2 confirm 2 16.1
CCc1cc(-c2n[nH]c(=S)n2-c2cccc(C)c2)cs1	none
COc1cc([N+](=O)[O-])ccc1-c1ccc(/C=N\n2cnnc2)o1	VIM-2 inh 45 | IMP-1 inh-2 inactive | VIM-2 FRET ctr inactive | TEM-1 inh inactive | VIM-2 confirm 2 45
O=[N+]([O-])c1ccccc1/C=N/n1c(C(F)(F)F)n[nH]c1=S	VIM-2 inh 14 | IMP-1 inh-2 inactive | VIM-2 FRET ctr 55 | TEM-1 inh inactive | VIM-2 confirm 2 36
COc1cc(/C=C2\SC(=S)N(CCC(=O)N3CCN(C)CC3)C2=O)cc(OC)c1OC	VIM-2 inh 15 | IMP-1 inh-2 inactive | VIM-2 FRET ctr inactive | TEM-1 inh inactive | VIM-2 confirm 2 25
Cc1cccc(N2C(=O)/C(=C/c3cccnc3)SC2=S)c1	none
Cc1sc2ncnc(SCC(=O)c3ccc4c(c3)OCCO4)c2c1-c1ccccc1	none
Cc1nc(NCCCN2CCOCC2)c2oc3ccccc3c2n1	VIM-2 inh 29 | IMP-1 inh-2 inactive | VIM-2 FRET ctr inactive | TEM-1 inh inactive | VIM-2 confirm 2 35
CC1(C)CN2C(=S)N(c3ccccc3)C(c3ccccc3)N2C1 (stereo not drawn)	none
O=C(c1ccc(N2CCNCC2)cc1)c1cccnc1	VIM-2 inh 16 | IMP-1 inh-2 inactive | VIM-2 FRET ctr inactive | TEM-1 inh inactive | VIM-2 confirm 2 43

Compound activity (PubChem)
